Each structure is given as a SMILES string.

This data set can be described thus: Toxicity liver stage against HepG2, at 10uM. The data set is classed as cell-based. On the set-up: test concentration 10 uM, cell line HepG2-A16-CD81EGFP. The conditions noted are these: human, HepG2-A16-CD81EGFP cells; read-out: INHIBITION
In a few lines: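 Uninfected HepG2-A16-CD81EGFP cells, 3 × 10^3 per well, 1536-well, plated on prespotted compound at 10 μM final, parasite-free screening media added to match infected plates; puromycin 10 μM positive, DMSO 0.5% negative; run in parallel with 48 h PbLuc assay at 37 °C, 5% CO2; viability by CellTiter-Glo luminescence, normalized to controls.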
For `COc1ccc(C2=NOC(C(=O)N3CCCc4ccccc43)C2)cc1` (stereo not drawn), the cytotoxicity at 10 µM came to 0.863%.

As to `COC(=O)[C@@H]1Cc2ncn(C(C)C)c2CN1S(=O)(=O)Cc1ccccc1`, the cytotoxicity at 10 µM was -2.51%.

Consider `Cc1cccc(OC2CCN(C(=O)c3ccc4ncsc4c3)CC2)n1`, for which the cytotoxicity at 10 µM was -3.78%.

As to `CN(C)C(=O)N1CCC2(CCC(C(=O)N3CCCC3)O2)CC1` (stereo not drawn), the cytotoxicity at 10 µM was -0.125%.

Consider `CCN1CC2(CCCCN2C(=O)c2ccn(C)n2)CC1=O` (stereo not drawn), for which the cytotoxicity at 10 µM came out at 10.5%.

For `c1cnc(N2CCCC3(CCN(Cc4cccs4)C3)C2)nc1` (stereo not drawn), the cytotoxicity at 10 µM was 2.58%.

Regarding `O=S(=O)(C1CC1)N1CCC2(CC1)COC(COc1ccccn1)C2` (stereo not drawn), the cytotoxicity at 10 µM came out at 3.35%.

Turning to `COCc1ncn2c1CN(C(=O)c1ccc[nH]1)CC2`, the cytotoxicity at 10 µM is 1.84%.

With `CC(C)CC(NC(=O)Nc1ccc(F)c(Cl)c1)C(=O)O` (stereo not drawn), the cytotoxicity at 10 µM is 8.19%.

Turning to `COc1cc(C2CC(=O)Nc3c2c(=O)[nH]n3C2CCCCC2)ccc1O` (stereo not drawn), the cytotoxicity at 10 µM was -0.607%.

On to `COc1cccc(CNC(=O)CC2CSc3ncc(C)c(=O)n32)c1` (stereo not drawn), for which the cytotoxicity at 10 µM turned out to be 10.4%.

For `Cc1nn(Cn2ccc(C(=O)N3CCC(C)CC3)n2)c(C)c1Cl`, the cytotoxicity at 10 µM was -2.36%.

For `CCn1ccc(NC(=O)C2CCC(=O)N2Cc2ccc(C)o2)n1` (stereo not drawn), the cytotoxicity at 10 µM was 6.17%.

On to `Cc1cc(C2CCCN(S(=O)(=O)N(C)C)C2)ccn1` (stereo not drawn), for which the cytotoxicity at 10 µM was 21.4%.

For `CC[C@@H](Cn1ncc2ccccc2c1=O)NC(=O)c1cnc(C)cn1`, the cytotoxicity at 10 µM was 7.92%.

Take `CN(C)CC(=O)N1CCOCC(Cc2ccccn2)C1` (stereo not drawn): the cytotoxicity at 10 µM was determined as 5.88%.

For `CNC(=O)c1cn[nH]c1C1CCCN1C(=O)c1ccccn1` (stereo not drawn), the cytotoxicity at 10 µM turned out to be 8.52%.

In the case of `COCC(=O)N1CCN(C)C(=O)C(Cc2ccccc2-c2cccs2)C1` (stereo not drawn), the cytotoxicity at 10 µM was -3.73%.

`CNC(=O)c1cn[nH]c1C1CCCN1C(=O)c1cccnc1` (stereo not drawn): the cytotoxicity at 10 µM was -23.3%.

As for `O=C(Cc1ccccc1)N1CCOC(c2nc(-c3ncccn3)no2)C1` (stereo not drawn), the cytotoxicity at 10 µM is -22.6%.

For the molecule `Cc1cc(C(F)(F)F)nc(N(C)Cc2c(C)noc2C)n1`, the cytotoxicity at 10 µM was -13.2%.

As for `CS(=O)(=O)c1ccccc1-n1cc(NC(=O)CC(F)(F)F)cn1`, the cytotoxicity at 10 µM stood at 1.42%.

As to `CC(SCCC(=O)NC(N)=O)c1cccc(F)c1` (stereo not drawn), the cytotoxicity at 10 µM came to 5.28%.

Regarding `CC(C)OCCCNC(=O)CN1CCN(c2nccs2)CC1`, the cytotoxicity at 10 µM is 3.44%.

As for `CC(C)OCCC1CCCCN1S(=O)(=O)c1cnn(C)c1` (stereo not drawn), the cytotoxicity at 10 µM came out at 5.68%.

On to `CC(C)NC(=O)CNC(=O)c1csc(Cc2ccccc2F)n1`, for which the cytotoxicity at 10 µM was -4.44%.

Take `O=C(NC1CCS(=O)(=O)C1)c1ccc(SCc2cscn2)cc1` (stereo not drawn): the cytotoxicity at 10 µM is -1.23%.

In the case of `CNC(=O)c1ccc(NC2CCN(CC(F)(F)F)C2=O)cc1Cl` (stereo not drawn), the cytotoxicity at 10 µM is -1.13%.

Consider `CC(C)N1CCC(CNC(=O)CCc2cc(F)ccc2F)C1` (stereo not drawn), for which the cytotoxicity at 10 µM is -5.38%.

For `CN1CCC(C(=O)N2CCC(=Cc3cccc(F)c3)CC2)CC1=O` (stereo not drawn), the cytotoxicity at 10 µM was -2.19%.

Consider `N#Cc1cnc(NC2CCN(C(=O)C3CC3)CC2)c(Cl)c1`, for which the cytotoxicity at 10 µM is -7.32%.

For `CCS(=O)(=O)NC1CCCN(Cc2ccn(C)c(=O)c2)C1` (stereo not drawn), the cytotoxicity at 10 µM was -1.82%.

As for `Cc1nnc(C(C)Nc2ccc(OCCc3ccccc3)nc2)o1` (stereo not drawn), the cytotoxicity at 10 µM was -4.08%.

For `CCC(C)(CNC(=O)Nc1nccs1)N1CCOCC1` (stereo not drawn), the cytotoxicity at 10 µM was -6.46%.

`CC(C)NC(=O)NCc1ccccc1NS(=O)(=O)c1ccccc1`: the cytotoxicity at 10 µM was 9.6%.

Take `CCNC(=O)NCc1ccnc(N(C)C)n1`: the cytotoxicity at 10 µM is -0.786%.

Turning to `Cn1c(C(=O)N2CCC(C(N)=O)C2)c(Cl)c2ccccc21` (stereo not drawn), the cytotoxicity at 10 µM was determined as 2.03%.

Take `CC(CCO)Nc1cccc(C(F)(F)F)n1` (stereo not drawn): the cytotoxicity at 10 µM is -2.8%.

For `CN(C)C(CNC(=O)c1ccc(-n2cnnn2)cc1)c1ccccc1Cl` (stereo not drawn), the cytotoxicity at 10 µM is -8.16%.

For the molecule `NC(=O)c1ccc(CNCC2CCN(CCO)CC2)cc1`, the cytotoxicity at 10 µM was -9.93%.

For `COc1ccc(Cn2ccnc2)cc1F`, the cytotoxicity at 10 µM was -7.27%.

Regarding `CCOC(=O)c1nc(CN2CCC(NC(=O)C(C)C)CC2)cs1`, the cytotoxicity at 10 µM is -2.98%.

Take `CN(Cc1ccsc1)C(=O)c1ccc(F)c(NS(C)(=O)=O)c1`: the cytotoxicity at 10 µM is -5.7%.

As to `COc1ccccc1C(NC(=O)C1CCCC1)c1noc(C)n1` (stereo not drawn), the cytotoxicity at 10 µM was -2.17%.

For the molecule `O=C(C1CCCOC1)N1CCc2ccc(F)cc21` (stereo not drawn), the cytotoxicity at 10 µM turned out to be 2.35%.

As to `O=C1CCC(C(=O)NCCOc2cccc(Cl)c2Cl)CN1` (stereo not drawn), the cytotoxicity at 10 µM was found to be 4.48%.

Take `Cc1cccc(CN2CCN(C(=O)c3ccc(C)[nH]c3=O)CC2)c1`: the cytotoxicity at 10 µM was 12.8%.

`O=C1CCC(C(=O)Nc2ccc(=O)n(Cc3ccc(Cl)c(Cl)c3)c2)N1` (stereo not drawn): the cytotoxicity at 10 µM is -8.47%.

As for `CC(C)c1ncc(Cl)c(C(=O)N2CCCN3CCCC3C2)n1` (stereo not drawn), the cytotoxicity at 10 µM was -10.2%.

Regarding `CC(=O)NCc1ccc(C(=O)Nc2ccc3c(c2)C(=O)NC3)cc1`, the cytotoxicity at 10 µM turned out to be 0.202%.

`CC(=O)Nc1cc(CN(C)C)ccc1C`: the cytotoxicity at 10 µM is -1.89%.

With `CC1c2cccn2CCN1C(=O)CCc1nc(C2CC2)no1` (stereo not drawn), the cytotoxicity at 10 µM was -2.13%.

In the case of `Cc1nc(C(C)C)sc1C(=O)NCC(C)(C)N1CCOCC1`, the cytotoxicity at 10 µM is -6.47%.

On to `CCc1noc(CS(=O)(=O)CC(=O)N2c3ccccc3CC2C)n1` (stereo not drawn), for which the cytotoxicity at 10 µM turned out to be 7.07%.

Turning to `CCNC(=O)NC(=O)CN1CCOC(c2cccc(Br)c2)C1` (stereo not drawn), the cytotoxicity at 10 µM came to 1.83%.

Turning to `CC(C)c1nc(C2CCCN2c2cnc3cc(F)c(F)cc3n2)no1` (stereo not drawn), the cytotoxicity at 10 µM came to 5.18%.

Take `CCN(C)C1CCCc2nc(C)sc21` (stereo not drawn): the cytotoxicity at 10 µM is -0.887%.

`Cn1cccc(NC(=O)N2CCC(Cc3ccccc3)C2)c1=O` (stereo not drawn): the cytotoxicity at 10 µM is 11.9%.

As to `CN(CC(F)(F)F)C(=O)CNC(=O)Cc1ccc(O)cc1Cl`, the cytotoxicity at 10 µM is -1.11%.

Take `CN1CCCC1CNC(=O)c1nnn(-c2ccc(F)cc2)c1C1CC1` (stereo not drawn): the cytotoxicity at 10 µM is -15.9%.

In the case of `COc1cccc(CN(C)C(=O)CN2CCN(c3nccn3C)CC2)c1`, the cytotoxicity at 10 µM came out at 14.3%.

On to `Cc1cc(NS(=O)(=O)c2ccccc2F)ccc1-n1cccc1C(=O)O`, for which the cytotoxicity at 10 µM is -5.67%.

As for `CCC(C)N(Cc1cccnc1)Cc1cc2c(cc1OC)OCO2` (stereo not drawn), the cytotoxicity at 10 µM was determined as 3.17%.

Take `CCCc1nccn1-c1ccc(C(C)O)cc1` (stereo not drawn): the cytotoxicity at 10 µM is 5.38%.

`O=C(NCCc1cscn1)c1coc(CN2CCOCC2)c1`: the cytotoxicity at 10 µM was -3.7%.

As to `CN1C(=O)C2(CCN(c3ncccc3C(=O)O)CC2)c2ccccc21`, the cytotoxicity at 10 µM is -2.25%.

Take `COCc1nc(C2CC2)nn1-c1cccc(F)c1`: the cytotoxicity at 10 µM turned out to be 2.64%.

Regarding `CCn1c(N)nc2cc(C(=O)NCCc3ccncc3)cnc21`, the cytotoxicity at 10 µM was found to be 1.22%.

As to `Cc1csc(CNc2ccc(-c3nc(C4CC4)no3)cn2)n1`, the cytotoxicity at 10 µM is -16.2%.

Take `Cc1nc2c(c(N[C@H](C(N)=O)C(C)C)n1)Cc1ccccc1OC2`: the cytotoxicity at 10 µM was determined as 4.71%.

Consider `CN(C)C[C@@H]1CN(Cc2ccccc2C#N)C[C@@H]1CO`, for which the cytotoxicity at 10 µM is -1.56%.

Take `CCC[C@@H]1CN(Cc2ccccc2-c2ccco2)C[C@H]1NC(C)=O`: the cytotoxicity at 10 µM was determined as 20.9%.

Turning to `COc1cccn(CC(=O)N(C)Cc2ccoc2)c1=O`, the cytotoxicity at 10 µM is -9.93%.

Regarding `COc1cccc(OCC2CCCN(C(C)=O)C2)c1` (stereo not drawn), the cytotoxicity at 10 µM is 5.85%.

For the molecule `Cc1oc(C(=O)O)cc1S(=O)(=O)Nc1ccc(Cl)cc1F`, the cytotoxicity at 10 µM was -0.354%.

With `NC(=O)c1cc(C2CCCN(C(=O)CCc3ccccn3)C2)n[nH]1` (stereo not drawn), the cytotoxicity at 10 µM was -8.47%.

As for `COc1ccc(C2CCCN2C(=O)NCCn2ccnc2)cc1OC` (stereo not drawn), the cytotoxicity at 10 µM is -2.16%.

As to `CCc1ccsc1C(=O)N1CCN(CCN2C(=O)CCC2=O)CC1`, the cytotoxicity at 10 µM was -3.82%.

Consider `Cc1csc(C2CCCCN2C(=O)CN(C)C(C)C)n1` (stereo not drawn), for which the cytotoxicity at 10 µM was -3.62%.

Consider `Cc1nn(C)c(N(C)C)c1CNCc1ccc(C(=O)N(C)C)cc1`, for which the cytotoxicity at 10 µM was -9.55%.

With `c1ccc(CCCN2CCOC(Cn3cccn3)C2)cc1` (stereo not drawn), the cytotoxicity at 10 µM amounted to 9.11%.

Regarding `CC1CN(C(=O)CN(Cc2ccco2)Cc2cccs2)CCO1` (stereo not drawn), the cytotoxicity at 10 µM is -7.68%.

In the case of `O=C(c1nn(-c2ccccc2F)cc1O)N1CCCC1`, the cytotoxicity at 10 µM is -4.99%.

Turning to `Cc1ccc(-c2nnc(CN3CCOC(Cn4cccn4)C3)o2)cc1` (stereo not drawn), the cytotoxicity at 10 µM is -8.06%.

As to `CN(C)S(=O)(=O)c1ccc(OCCNCCn2cccn2)cc1`, the cytotoxicity at 10 µM was found to be 0.626%.

For the molecule `COc1cc(/C=C/c2ncc(C(=O)O)s2)cc(Cl)c1O`, the cytotoxicity at 10 µM is 4.14%.

With `Cc1ccc(C(=O)N2CCN(C(=O)Nc3ccccn3)CC2)o1`, the cytotoxicity at 10 µM amounted to 2.14%.

As for `CNC(=O)[C@@H]1CC[C@@H]2[C@@H](CCN2Cc2cn(C)c3ccccc23)O1`, the cytotoxicity at 10 µM turned out to be 10.7%.

`CC(C)NC1CCc2c(ccc(=O)n2CCN2CCCC2=O)C1` (stereo not drawn): the cytotoxicity at 10 µM was 9.52%.

Regarding `c1cc(CN2CC[C@@H]3[C@@H](CO[C@H]3CN3CCOCC3)C2)cs1`, the cytotoxicity at 10 µM is -1.19%.

In the case of `COCCN1CCC12CCN(C(=O)c1ccsc1)CC2`, the cytotoxicity at 10 µM was -145%.

`FC1(F)CCN(Cc2cccnc2)CC12CCN(c1cnccn1)C2` (stereo not drawn): the cytotoxicity at 10 µM turned out to be 2.6%.

With `O=C(CCn1c(C(F)(F)F)cc2cccnc21)N1CCOCC1`, the cytotoxicity at 10 µM was -22.6%.

Turning to `OC(CN1CCN(Cc2ccccc2)CC1)C1CC1` (stereo not drawn), the cytotoxicity at 10 µM was determined as 3.3%.

As for `O=C([C@H]1COC[C@H]2CN(C3CCOCC3)C[C@H]21)N1CCC(F)CC1`, the cytotoxicity at 10 µM was -112%.

On to `O=C(O)c1cc(C=Cc2ccccc2)ncn1`, for which the cytotoxicity at 10 µM was 5.17%.

For the molecule `O=C(c1ccncc1)N1C[C@H]2CC[C@@H](C1)N(C(=O)N1CCOCC1)C2`, the cytotoxicity at 10 µM was 2.44%.

For the molecule `Nc1ccc(C(=O)N2C[C@H]3CC[C@@H](C2)N(Cc2ccccc2)C3)cn1`, the cytotoxicity at 10 µM is -121%.

For the origin of these results see ChEMBL document CHEMBL4513216, “Probing the Open Global Health Chemical Diversity Library for Multistage-Active Starting Points for Next-Generation Antimalarials” (ACS Infect Dis, 2020).
